Measurements published in PMC12765261 (Journal of Pharmaceutical Analysis, 2025).
Structures can show the parent of a compound that is named as a salt.

Experiments:
[1] = system: GLUT4 expression in HepG2 cells; test: GLUT4 immunofluorescence; assay type: cell-based; settings: 2 h pre-treatment before HGHI incubation
Method in brief: (§1)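 Before the high-glucose/high-insulin step (30 mM glucose, 5 μM insulin, 30 h), cells were pre-treated for 2 h with the PI3K inhibitor LY294002 or the AMPK inhibitor dorsomorphin. They then received test compounds at varying concentrations for 24 h. GLUT4 was immunostained with a rabbit polyclonal primary and a fluorescein-conjugated secondary, with DAPI for nuclei. Cells were imaged by confocal microscopy and GLUT4 signal was quantified.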

[2] = system: GLUT4 expression in H9c2 cells; test: GLUT4 immunofluorescence; assay type: cell-based; settings: 2 h pre-treatment before HGHI incubation
Method in brief: as §1

Stability experiments = assay type: physicochemical; settings: 75% RH for 5 and 10 days
Hygroscopicity test = assay type: physicochemical; settings: 25 °C/80% RH for 24 h
Method in brief: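 Co-amorphous samples were held at 25 °C/80% RH for 24 h, and percentage weight gain was calculated, n = 3. Pharmacopeial criteria were applied: a gain above 2% but below 15% counts as hygroscopic.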

H9c2 cells = test: Cytotoxicity, MTT assay under HGHI conditions; assay type: cell-based; settings: 24 h
Method in brief: (§2)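 Cell lines were kept in DMEM (25 mM glucose, 10% FBS, 1% penicillin/streptomycin) at 37 °C and 5% CO2. Insulin resistance was induced with 30 mM glucose plus 5 μM insulin for 30 h. Cells were then exposed for 24 h under these conditions to a range of concentrations of the single components, a physical mixture or the co-amorphous system. Viability was read by MTT, n = 3, mean ± SD.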

HepG2 cells = test: Cytotoxicity, MTT assay under HGHI conditions; assay type: cell-based; settings: 24 h
Method in brief: as §2

| Phase stability under high humidity (XRD) (Stability experiments) | Percentage of weight gain (hygroscopicity) (Hygroscopicity test) [%] | Structure (SMILES) | Effect of inhibitor on GLUT4 fluorescence induced by COA-I [1] | Effect of inhibitor on GLUT4 fluorescence induced by COA-I [2] | Concentrations showing cytotoxicity (H9c2 cells) | Concentrations showing cytotoxicity (HepG2 cells) |
| --- | --- | --- | --- | --- | --- | --- |
|  |  | O=c1cc(N2CCOCC2)oc2c(-c3ccccc3)cccc12 [LY294002] | attenuated | attenuated |  |  |
| remained amorphous | 5.36 | CCOc1ccc(Cc2cc([C@@H]3O[C@H](CO)[C@@H](O)[C@H](O)[C@H]3O)ccc2Cl)cc1 [DAP, Dapagliflozin] |  |  |  |  |
|  |  | c1cc(-c2cnn3cc(-c4ccc(OCCN5CCCCC5)cc4)cnc23)ccn1 [compound C, dorsomorphin (compound C) dihydrochloride] | attenuated | attenuated |  |  |
|  | 0.86 | CCc1ccc(CCOc2ccc(CC3SC(=O)NC3=O)cc2)nc1 (stereo not drawn) [PIO, Pioglitazone] |  |  | higher than 10 μM | higher than 10 μM |
